Assay outcomes as filed in PubChem.
MrgX1 PAM = human MrgX1 positive allosteric modulation, primary screen; B-score at 10 µM; MrgX1-HEK293, Fluo-4 calcium flux, FDSS; hits give high values; Q96LB2; 0.63% of 310,000 active; AID 588675;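 active means plate-corrected calcium response at least 3 library SD above typical, normal starting fluorescence, not activating the receptor alone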;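 further: compound read alongside a low EC10 to EC30 dose of BAM8-22 agonist; peak minus trough fluorescence over baseline measured at the second addition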
Target sequence (Q96LB2 whole entry, looked up): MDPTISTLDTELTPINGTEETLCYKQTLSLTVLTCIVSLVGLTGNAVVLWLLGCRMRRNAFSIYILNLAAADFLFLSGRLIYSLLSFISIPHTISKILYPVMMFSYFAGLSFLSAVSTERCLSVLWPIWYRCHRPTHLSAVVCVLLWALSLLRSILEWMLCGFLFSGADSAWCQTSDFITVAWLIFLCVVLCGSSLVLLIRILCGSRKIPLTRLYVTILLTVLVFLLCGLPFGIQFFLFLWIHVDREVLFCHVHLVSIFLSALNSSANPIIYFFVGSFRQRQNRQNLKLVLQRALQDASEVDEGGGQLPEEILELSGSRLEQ
RGS4 pot = potentiators or activators of RGS4. HEK293 M3R/inducible RGS4, carbachol calcium flux Fluo4; hits give low values. B-score at 10 µM. 0.92% of 310,000 active. AID 463111;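 active means B-score of the integrated calcium signal more than 4 SD below the library mean, with starting fluorescence not abnormally high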;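 further: negative B-score means reduced calcium response which marks RGS4 activation or potentiation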
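System: HEK293 FlpIn-TREx cells, stable M3R, doxycycline-inducible RGS4. Timing: overnight RGS4 induction, 30 min dye load 37 °C, 20 min compound RT. Also added: carbachol, ECmax concentration. Measured by: Fluo4 fluorescence kinetic imaging of calcium. Evaluation: integrated calcium ratio converted to B score.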
RGS4 block = human RGS4 inhibition; P49798; 0.45% of 310,000 active; B-score at 10 µM; HEK293 M3R/RGS4 inducible, Fluo-4 calcium flux; hits give high values; triggered by carbachol at its EC20;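 active means B-score, a plate-corrected calcium signal, over three deviations above library mean, with baseline fluorescence within five deviations of library mean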;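 further: RGS4 expression induced by doxycycline in cells with stable M3 receptor; B-score is computed from the integrated fluorescence ratio over baseline after carbachol; higher B-score means a larger calcium signal and so more RGS4 inhibition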
Target sequence (P49798 whole entry, looked up): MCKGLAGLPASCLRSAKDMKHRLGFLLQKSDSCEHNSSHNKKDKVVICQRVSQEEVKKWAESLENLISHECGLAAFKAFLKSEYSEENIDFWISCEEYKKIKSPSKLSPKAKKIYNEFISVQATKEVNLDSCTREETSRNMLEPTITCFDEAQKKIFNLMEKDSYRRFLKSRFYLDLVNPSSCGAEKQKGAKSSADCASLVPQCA
MrgX1 antag = blocks BAM8-22 activation of human MrgX1 receptor; MRGX1-HEK293 calcium flux, Fluo-4, BAM8-22 antagonism; hits give low values; B-score at 10 µM; 1.3% of 310,000 active; AID 588676;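 active means calcium-response B-score plate-corrected more than 3 library SD below zero, starting fluorescence within 5 deviations, no agonist response on first addition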;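 further: peak minus trough fluorescence over baseline after final BAM8-22 challenge near maximal dose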
MrgX1 agonist = activates human MrgX1 receptor signaling; MrgX1-HEK293 cells, Fluo-4 calcium fluorescence, agonist mode; hits give high values; B-score at 10 µM; 0.44% of 310,000 active; AID 588627;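 active means calcium response B-score plate-corrected fluorescence ratio at least 3 library SD, with starting fluorescence B-score inside 5 SD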
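System: HEK293 cells stably expressing human MrgX1 receptor; Dosing: test compound in the initial addition of three; Schedule: overnight plating, then 30 min 37 °C plus 30 min room-temperature dye loading; Detection: kinetic calcium dye fluorescence, Fluo-4 NW; Controls: per-plate positive and negative controls for Z′ factor.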
MrgX1 PAM conf = reconfirmed allosteric activator of human MrgX1 receptor. activation (ratio percentage), % at 10 µM. shares compounds with MrgX1 PAM. 13% of 1,200 active. AID 602413. MrgX1-HEK293, Fluo-4 calcium fluorescence, FDSS;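 active means ratio at least 3 SD above the weak peptide control, stable starting fluorescence, no direct agonism earlier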;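 further: compound followed by low BAM8-22 agonist challenge near EC20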
HEK293 Ca flux = activity in parental HEK293 cells lacking MrgX1; 2% of 4,000 active; Fluo-4 calcium fluorescence, FDSS; shares compounds with MrgX1 antag; AID 624111; fluorescence ratio F(max-min)/F0 at 10 µM;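 active means duplicate-averaged calcium fluorescence ratio at least three times the standard deviation of buffer wells, a nonspecific response in parental cells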
HEK293 Ca counter = activity in parental HEK293 cells without MrgX1 | fluorescence ratio F(max-min)/F0 at 10 µM | shares compounds with MrgX1 antag | AID 624114 | parental HEK293 calcium flux, Fluo-4 fluorescence ratio; hits give high values | 0.4% of 4,000 active;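 active means calcium fluorescence ratio, averaged over duplicates, at least 3 SD of the buffer-well ratio, meaning a nonspecific response in receptor-free cells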;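 further: untransfected parental HEK293 lacking MrgX1 used as counterscreen for MrgX1 allosteric activators; fluorescence change taken during the second addition on a kinetic imager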
HEK293 Ca cntr2 = counter-screen for MrgX1 activators: effect in parental HEK293 cells. shares compounds with MrgX1 antag. Fluo-4 calcium fluorescence (FDSS); hits give high values. fluorescence ratio F(max-min)/F0 at 10 µM. 8.7% of 4,000 active. AID 624115;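 active means calcium fluorescence ratio at least three times the spread of buffer wells, meaning a non-specific response in parental cells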
Starred values were filed as active, the others as inactive; i = inactive; · = not tested or not shown. A selection: hits, their analogues and other compounds. The true share with any hit is near 3.5%.

SMILES | MrgX1 PAM | RGS4 pot | RGS4 block | MrgX1 antag | MrgX1 agonist | MrgX1 PAM conf | HEK293 Ca flux | HEK293 Ca counter | HEK293 Ca cntr2
CCN(CC)CCNC(=O)c1ccc(NC(C)=O)cc1 | i | i | i | i | i | · | · | · | ·
O=C(c1cc(-c2cccc(Cl)c2)on1)N1CCCCCC1 | 12.5* | i | i | i | i | i | i | i | i
NC(=O)C1CCN(C(=O)CCC(=O)c2ccc(Br)cc2)CC1 | 8.67* | i | i | i | i | i | i | i | i
CC1(C)CC2CC(C)(CN2Cc2c(O)ccc3ccccc23)C1 (centres undefined) | 7.45* | i | i | i | i | i | i | i | 52.5*
CN(C)N1C(=O)CC(C)(c2ccc([N+](=O)[O-])cc2)C1=O (centres undefined) | i | i | i | i | i | · | · | · | ·
COc1ccc(N2C(=O)C3CCCN3C2=O)cc1 (centres undefined) | 10.4* | i | i | i | i | i | i | i | i
COc1ccc(C2(C(=O)Nc3ccc(OC)cc3OC)CCCC2)cc1 | 12.4* | i | i | i | i | i | i | i | i
NS(=O)(=O)c1ccc(NC(=O)CSc2ncccn2)cc1 | 15.9* | i | i | i | i | i | i | i | i
c1ccc(Cc2c[nH]c3ccccc23)cc1 | 6.64* | i | i | i | i | i | i | i | i
c1cncc(CSc2ccc(-c3ccc4c(c3)OCO4)nn2)c1 | i | i | i | i | i | · | · | · | ·
CCOC(=O)c1c(-c2ccc(C)s2)csc1N | 9.09* | i | i | i | i | i | i | i | i
COc1ccc(CCNC(=O)C2CCN(S(=O)(=O)c3ccc4c(c3)oc(=O)n4C)CC2)cc1OC | i | i | i | i | i | · | · | · | ·
COc1ccc2oc(=O)c(C(=O)NCCc3ccc(OC)c(OC)c3)cc2c1 | i | i | i | i | i | · | · | · | ·
O=C(c1ccc(OC2CCN(Cc3ccccn3)CC2)cc1)N1CCC[C@H]1CO | i | i | i | i | i | · | · | · | ·
CCOC(=O)c1ccc(Cl)c(NC(=O)c2cccnc2)c1 | i | i | i | i | i | · | · | · | ·
C=CCNc1nc(SCC=C)nc2ccsc12 | 7.42* | i | i | i | i | i | i | i | i
COc1ccc(C(=O)C2CCCN(C(=O)c3cccc(Cl)c3F)C2)cc1OC (centres undefined) | i | i | i | i | i | · | · | · | ·
COc1ccccc1N1CCN(C(=O)c2ccc(CN3CCOCC3)cc2)CC1 | i | i | i | i | i | · | · | · | ·
CC12COC3(C(=O)Nc4ccccc4)CC1CCC32C (centres undefined) | 9.68* | i | i | i | i | i | i | i | i
Cc1cccc(-n2cnc3cc(C(=O)N4CCc5ccccc54)ccc32)c1 | 7.52* | i | i | i | i | i | i | i | i
CCN1CCN(c2nc3c(c(=O)[nH]c(=O)n3C)n2Cc2ccccc2)CC1 | i | i | i | i | i | · | · | · | ·
CC(=O)Nc1ccc(NC(=O)Nc2ccc3c(c2)N(C)C(=O)CS3)cc1 | i | i | i | i | i | · | · | · | ·
CC12COC3(C(=O)Nc4ccc(Cl)cc4)CC1CCC32C (centres undefined) | 31.2* | i | i | i | i | 8.2%* | i | i | i
Cc1ccc(C(=O)OCC(=O)N(C)C2CCS(=O)(=O)C2)cc1S(=O)(=O)N1CCCCC1 (centres undefined) | i | i | i | i | i | · | · | · | ·
Cc1ccc(NC(=O)CNc2cccc(C)c2C)c(C)c1 | 16.1* | i | i | i | i | 9.1%* | i | i | i
SMILES | MrgX1 PAM | RGS4 pot | RGS4 block | MrgX1 antag | MrgX1 agonist | MrgX1 PAM conf | HEK293 Ca flux | HEK293 Ca counter | HEK293 Ca cntr2
O=S(=O)(c1ccccc1)N1CCC2(CC1)OCCN2S(=O)(=O)c1cccs1 | · | i | i | · | · | · | · | · | ·
O=C1Nc2ccccc2C1=Nc1ccc(Cl)cc1 | i | i | i | i | i | · | · | · | ·
Fc1ccc(-c2csc(NC3=NCCC3)n2)cc1 | 11.5* | i | i | i | i | i | i | i | i
Cc1ccc(-c2nn(-c3ccccc3)cc2CO)cc1 | 37.6* | i | i | i | i | 6.8%* | i | i | i
N#C/C(=C\c1ccc(F)cc1)c1nc(-c2ccco2)cs1 | i | i | i | i | i | · | · | · | ·
COC(=O)c1cc(Sc2cccc(Cl)c2Cl)ccn1 | i | i | i | i | i | · | · | · | ·
CC(C)(C)c1ccc(C2=CC(c3ccccc3)n3ncnc3N2)cc1 (centres undefined) | 9.33* | i | i | i | i | i | i | i | 57*
Cc1[nH]ncc1-c1nc2ccccc2[nH]1 | 13.2* | i | i | i | i | i | i | i | i
CCC(C)N1CNc2c(c(=O)[nH]c(=S)n2-c2cccc(C)c2)C1 (centres undefined) | i | i | i | i | i | · | · | · | ·
COc1ccc(N(C(=O)COc2cccc(C)c2)S(=O)(=O)c2ccc(C)cc2)cc1 | 18.4* | i | i | i | i | i | i | i | i
CCCCC1=CC2=CC(=O)C(C)(OC(=O)CC)C(=O)C2=CN1CCc1ccccn1 (centres undefined) | i | i | i | i | i | · | · | · | ·
COC(=O)c1sc(NC(=S)NC(=O)c2ccccc2C)nc1C | 7.26* | i | i | i | i | i | i | i | 56.4*
Cc1ccccc1CSc1nnc(-c2cccs2)n1Cc1ccco1 | i | i | i | i | i | · | · | · | ·
COc1ccccc1NC(=O)NNC(=O)c1ccc2c(c1)NC(=O)C(C)(C)O2 | 19.9* | i | i | i | i | i | i | i | i
